ChEMBL document CHEMBL1128448, “Synthesis and antifungal activity of new azole derivatives containing an N-acylmorpholine ring” (1995)
Converted amounts (≈) assume the structure as drawn.

Columns and labels:
Aspergillus flavus = test: In vitro evaluation of minimum inhibitory concentration against Aspergillus flavus 19; format: functional
Method in brief: (§1)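 Stocks are 800 μg/mL in 50% ethanol. Each plate gets 10 μL of inoculum at 10^5 cfu/mL. Incubation at 25 °C, 48 h for yeasts and 120 h for dermatophytes and molds. Organisms are ATCC strains or clinical isolates.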

Kluyveromyces marxianus = test: In vitro evaluation of minimum inhibitory concentration against Candida pseudotropicalis 13; format: functional; method in brief: as §1
Mus sp. [1] = test: In vivo evaluation of % survival rate after peroral administration on 9th day at dose 2.5 mg/kg; format: functional; conditions: Mus sp., po
Mus sp. [2] = test: In vivo evaluation of % survival rate after peroral administration on 7th day at dose 1 mg/kg; format: functional; conditions: route oral, 1 mg/kg
Mus sp. [3] = test: In vivo evaluation of % survival rate after peroral administration on 3rd day at dose 2.5 mg/kg; format: functional; conditions: Mus sp., po
Microsporum canis = test: In vitro evaluation of minimum inhibitory concentration against Microsporum canis 47; format: functional; method in brief: as §1
Candida albicans [4] = test: In vitro evaluation of minimum inhibitory concentration against Candida albicans 76; format: functional; method in brief: as §1
Mus sp. [5] = test: In vivo evaluation of % survival rate after peroral administration on 9th day at dose 1 mg/kg; format: functional; conditions: route oral, 1 mg/kg
Trichophyton benhamiae = test: In vitro evaluation of minimum inhibitory concentration against Trichophyton mentagrophytes 23; format: functional, Arthroderma benhamiae; method in brief: as §1
Nakaseomyces glabratus = test: In vitro evaluation of minimum inhibitory concentration against Torulopsis glabrata 78; format: functional; method in brief: as §1
Mus sp. [6] = test: In vivo evaluation of % survival rate after peroral administration on 7th day at dose 2.5 mg/kg; format: functional; conditions: Mus sp., po
Aspergillus niger = test: In vitro evaluation of minimum inhibitory concentration against Aspergillus niger 18; format: functional; method in brief: as §1
Candida albicans [7] = test: […] Evaluation of minimum inhibitory concentration against Candida albicans 60; format: functional; method in brief: as §1
Nannizzia gypsea = test: In vitro evaluation of minimum inhibitory concentration against Microsporum gypseum 22; format: functional; method in brief: as §1
Rhodotorula mucilaginosa = test: In vitro evaluation of minimum inhibitory concentration against Rhodotorula rubra 16; format: functional; method in brief: as §1
[8] = tested on: Meyerozyma guilliermondii; test: In vitro evaluation of minimum inhibitory concentration against Candida guilliermondii 26; format: functional; method in brief: as §1
Pichia kudriavzevii = test: In vitro evaluation of minimum inhibitory concentration against Candida krusei 70; format: functional; method in brief: as §1
Trichophyton rubrum = test: In vitro evaluation of minimum inhibitory concentration against Trichophyton rubrum 90; format: functional; method in brief: as §1
Candida tropicalis = test: In vitro evaluation of minimum inhibitory concentration against Candida tropicalis 2.11; format: functional; method in brief: as §1
Candida albicans [9] = test: […] Evaluation of minimum inhibitory concentration against Candida albicans 406; format: functional; method in brief: as §1
Aspergillus fumigatus = test: In vitro evaluation of minimum inhibitory concentration against Aspergillus fumigatus 33; format: functional; method in brief: as §1
Candida parapsilosis = test: In vitro evaluation of minimum inhibitory concentration against Candida parapsilosis 61; format: functional; method in brief: as §1
Mus sp. [10] = test: In vivo evaluation of % survival rate after peroral administration on 5th day at dose 2.5 mg/kg; format: functional; conditions: Mus sp., po

C[C@@H](NC(=O)c1ccc(C(F)(F)F)cc1)[C@](O)(Cn1cncn1)c1ccc(F)cc1F (racemic) was tested, and the MIC (Aspergillus flavus) was >40 mg/L, the MIC (Kluyveromyces marxianus) was 40 mg/L (≈ 90.8 µM) and the survival at 2.5 mg/kg (Mus sp. [1]) was 100%. The Survival (Mus sp. [2]) was 80%, the survival at 2.5 mg/kg (Mus sp. [3]) was 100% and the MIC (Microsporum canis) was >80 mg/L. The MIC (Candida albicans [4]) was 80 mg/L (≈ 182 µM), the Survival (Mus sp. [5]) was 60% and the MIC (Trichophyton benhamiae) was >80 mg/L. The MIC (Nakaseomyces glabratus) was >80 mg/L, the survival at 2.5 mg/kg (Mus sp. [6]) was 100% and the MIC (Aspergillus niger) was >80 mg/L. The MIC (Candida albicans [7]) was 0.63 mg/L (≈ 1.43 µM), the MIC (Nannizzia gypsea) was >80 mg/L and the MIC (Rhodotorula mucilaginosa) was 2.5 mg/L (≈ 5.68 µM). For the same molecule, the MIC [8] was 2.5 mg/L (≈ 5.68 µM), the MIC (Pichia kudriavzevii) was >80 mg/L and the MIC (Trichophyton rubrum) was >40 mg/L. For the same molecule, the MIC (Candida tropicalis) was 80 mg/L (≈ 182 µM), the MIC (Candida albicans [9]) was 0.31 mg/L (≈ 0.704 µM) and the MIC (Aspergillus fumigatus) was >80 mg/L. For the same molecule, the MIC (Candida parapsilosis) was 20 mg/L (≈ 45.4 µM) and the survival at 2.5 mg/kg (Mus sp. [10]) was 100%.
